Only some compounds are listed: those with a hit (about 2.2% of all), similar ones and a draw of the others.
Granule exo inh: LAMP-1 surface exposure blockers, TALL-104 cells – cell-based, flow cytometry, MLPCN library, primary screen; inhibition, % at 10 µM; 360,000 compounds, 0.66% hits; TALL-104 LAMP-1 surface exposure; cells stimulated with thapsigargin and PMA;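 active means inhibition above about 55%, limit read from the data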
PfG6PD inh: PfG6PD enzyme inhibitors, primary screen, biochemical, fluorescence intensity, uHTS; glucose-6-phosphate dehydrogenase-6-phosphogluconolactonase (Plasmodium falciparum 3D7); inhibition, % at 20 µM; 350,000 compounds, 0.78% hits; PfGluPho enzyme, NADPH resazurin-diaphorase fluorescence; AID 504690, 2011;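 active means inhibition reaching at least a set limit at 20 µM in the primary screen, cut at about 59% in these data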;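 further: 0% = DMSO wells with substrate and 100% = DMSO wells lacking glucose-6-phosphate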
HKDC1 inhibitor: HKDC1 hexokinase inhibitors, primary screen, biochemical, fluorescence, uHTS; inhibition, % at 20 µM; 340,000 compounds, 0.16% hits; recombinant HKDC1, G6PDH/diaphorase resazurin coupled fluorescence; Q2TB90;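 active means inhibition above about 35% when tested at 20 µM, limit read from the data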;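 further: plate controls were DMSO wells with enzyme for no effect and DMSO wells lacking enzyme for full effect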
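Test system: recombinant HKDC1 (HK5) hexokinase enzyme, produced in-house / Doses: 20 µM test compound, 1% DMSO / Timing: 90 min, room temperature / Detection: G6PDH/diaphorase-coupled fluorescence, 1 mM NADP, 100 µM resazurin, 525/613 nm / Control set: DMSO wells with and without enzyme mix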
ABHD5-PLIN5 inh: ABHD5-PLIN5 interaction inhibitors, primary screen, cell lysate, split luciferase complementation, luminescence; inhibition, % at 4 µM; Split G. princeps luciferase complementation, 4 h; Perilipin-5 (Homo sapiens) + 1-acylglycerol-3-phosphate O-acyltransferase ABHD5 (Homo …; AID 602281, 2012; 360,000 compounds, 0.78% hits;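 active means inhibition above the mean inhibition across every tested compound plus 3 SD, cut at about 22% in these data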;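 further: 0% = DMSO only wells and the 100% control is not disclosed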
ABHD5 PLIN5 conf: ABHD5-PLIN5 interaction inhibitors, confirmation, biochemical, luminescence; shares compounds with ABHD5-PLIN5 inh; 2,200 compounds, 67% hits; AID 651612, 2012; inhibition, % at 4 µM; in the data active means inhibition above about 23%;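 further: 0% = DMSO vehicle wells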
HNF4 counter: HNF4 dimerization inhibitors, counter-screen for ABHD5-PLIN5 interaction inhibitor project, biochemical, split-luciferase complementation, luminescence | shares compounds with ABHD5-PLIN5 inh | inhibition, % at 4 µM | 2,200 compounds, 77% hits | AID 651674, 2012;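 active means mean inhibition across replicate wells exceeding the computed hit threshold, cut at about 13% in these data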;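 further: light from luciferase halves that rejoin when HNF4 fusion proteins dimerize; 0% = DMSO only wells and the 100% control is not given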
Numbers without * were called inactive; . = no result shown.

SMILES	Granule exo inh	PfG6PD inh	HKDC1 inhibitor	ABHD5-PLIN5 inh	ABHD5 PLIN5 conf	HNF4 counter
Cc1ccc(C(=O)N(CCCN(C)C)c2nc3ccc(Cl)cc3s2)cc1C	30	19	6	28*	22	12
Cc1cc(NCCCN(C)C)n2c(nc3ccccc32)c1C#N	3	2	6	-11	.	.
O=C1CC(c2ccc(Cl)cc2)CC(=O)C1CS(=O)(=O)c1ccccc1 (stereo not given)	-5	4	-8	25*	43*	83*
COc1ccccc1NC(=O)COC(=O)C1=NN(c2ccccc2)C(=O)CC1	-20	-6	-1	3	.	.
COc1ccc(C2/C(=C(/O)c3ccc(C)cc3)C(=O)C(=O)N2C)c(OC)c1 (stereo not given)	0	-2	-6	-6	.	.
CC(Sc1nn(-c2ccccc2)c(=S)s1)C(=O)NCC1CCCO1 (stereo not given)	-2	9	-6	1	.	.
CC1(C)CC(=O)C(=Cc2cn(CCC#N)nc2-c2ccc(F)cc2)C(=O)C1	28	31	0	23*	45*	38*
CN(C)CCN(Cc1ccco1)c1ccccn1	-2	-12	-5	46*	35*	0
CN(C)Cc1c(O)ccc2c1O/C(=C\C=C\c1ccccc1)C2=O	6	3	-6	29*	20	24*
C/C(Cn1cnc([N+](=O)[O-])n1)=N\NC(=O)c1ccccc1	-2	4	-1	-6	.	.
CN1C2CCC1/C(=C\c1ccccc1F)C(=O)/C2=C/c1ccccc1F	7	2	0	25*	26*	27*
O=C1COc2ccc(C(=O)COC(=O)c3ccccc3F)cc2N1	-2	1	-2	2	.	.
O=C(/C=C/c1ccccc1)c1ccc2c(c1)OCO2	-4	-5	8	30*	50*	34*
COc1cc(/C=C2/CC/C(=C/c3ccc(O)c(OC)c3)C2=O)ccc1O	86*	28	12	24*	26*	32*
CCN(CC)c1ccc(N=Nc2nn(C)c(C)c2[N+](=O)[O-])cc1	3	28	0	25*	29*	33*
O=C(Nc1cccnc1Cl)c1cc2ccccc2o1	11	-8	-1	0	.	.
O=C1OC(/C(=C\Nc2ccccc2)[N+](=O)[O-])c2ccccc21 (stereo not given)	5	-15	8	42*	7	26*
O=C(CNC(=S)N(Cc1ccccc1)Cc1cccnc1)NCCN1CCOCC1	-7	13	-5	-1	.	.
O=C1C(=Cc2ccco2)CCC1=Cc1ccco1	0	49	27	37*	59*	89*
Cc1occc1-c1nnc(SCC(=O)c2c(N)n(C3CC3)c(=O)[nH]c2=O)n1C	-6	-10	0	-10	.	.
O=[N+]([O-])c1ccc2[nH]c(O)c(N=NC3CCS(=O)(=O)C3)c2c1 (stereo not given)	-2	6	-1	-9	.	.
Cc1c(C)n2c(SCC(=O)N3CC(C)OC(C)C3)nnc2[nH]c1=O (stereo not given)	-6	12	8	6	.	.
C=CCC(Nc1ccccc1)C12C=CC(O1)C(C(=O)OC)=C2C(=O)OC (stereo not given)	90*	-14	-4	26*	86*	90*
O=C(/C=C/c1cccnc1)c1ccc(O)cc1	-6	6	4	29*	49*	48*
CC(C)C(=O)N(c1ccc2oc(=O)sc2c1)S(=O)(=O)c1ccccc1	0	5	-11	8	.	.
SMILES	Granule exo inh	PfG6PD inh	HKDC1 inhibitor	ABHD5-PLIN5 inh	ABHD5 PLIN5 conf	HNF4 counter
CCN1C/C(=C/c2ccc(OC)c(O)c2)C(=O)/C(=C/c2ccc(OC)c(O)c2)C1	0	10	3	42*	51*	30*
CCN(C[C@H]1N[C@@](CC)(C(=O)OC)[C@H]2C(=O)N(C)C(=O)[C@@H]12)C(=O)COC	7	1	-4	0	.	.
O=C(/C=C/c1ccc(-c2ccccc2[N+](=O)[O-])o1)c1ccc(Br)cc1	32	16	16	6	.	.
O=C(CCl)Nc1nc(-c2ccco2)c(-c2ccco2)s1	-8	20	25	37*	36*	54*
O=C(/C=C/c1cccc(Br)c1)c1ccc2c(c1)OCO2	38	20	21	33*	74*	63*
COc1ccc(S(=O)(=O)N(C)c2ccc(C(=O)NCC3CCCO3)cc2)cc1OC (stereo not given)	-3	5	-1	4	.	.
CC(C)(C)NC(=O)C(c1ccnc2ccccc12)n1c(=O)c(-c2ccco2)nc2ccccc21 (stereo not given)	-21	.	.	58*	42*	7
OCC[C@@H]1C[C@H](O)[C@@H](O)[C@@]2(Cc3ccccc3O2)O1	-3	4	-1	12	.	.
COc1cc(/C=C/C(=O)c2cccc([N+](=O)[O-])c2)cc(OC)c1OC	-2	-2	16	30*	95*	92*
COc1ccc(CN(C(=O)CSc2nnc(-c3ccccc3C)o2)c2ccc(F)cc2)cc1	0	10	1	1	.	.
Cc1cccc(C2NC(=O)c3c(sc(C)c3C)N2)c1O (stereo not given)	0	14	-5	-39	.	.
Cc1ccc(C2=NN=C(NC(=O)CSc3nncn3C)SC2)cc1	2	55	-144	45*	70*	102*
C=C[C@]1(C)C=C2C(=O)[C@@]3(O)OC(=O)[C@@]4(CCCC(C)(C)[C@H]34)[C@@]2(O)CC1	7	.	.	72*	61*	81*
CCCCCNC(=O)C(c1cc2ccccc2o1)n1c(=O)c(-c2ccco2)nc2ccccc21 (stereo not given)	14	.	.	94*	85*	14*
CCC(c1nc2ccccc2[nH]1)n1c(=O)c(-c2ccccc2)nc2ccccc21 (stereo not given)	3	.	.	2	.	.
COc1ccc(C(=O)NCCNc2nc3ccc(C)cc3cc2C#N)cc1OC	1	-10	3	86*	-1	13*
O=C(Cc1coc2cc(O)ccc12)NNC(=O)c1ccc(Br)s1	5	-12	1	-14	.	.
Cc1cccc(C)c1NC(=O)CN(C)C(=O)c1cccc(NS(=O)(=O)c2ccccc2)c1	0	-11	1	7	.	.
Cc1ccc(Cl)cc1-n1c(=O)cc(N2CCN(C(=O)c3ccco3)CC2)[nH]c1=O	-3	-10	-4	23*	5	4
Cc1ccc(-c2cc(C(=O)O)c3cc(Br)ccc3n2)o1	4	75*	14	27*	79*	88*
O=c1c(-c2ccco2)nc2ccccc2n1C(c1ccccn1)c1nc2ccccc2[nH]1 (stereo not given)	3	.	.	37*	33*	59*
